Measurements: ChEMBL document CHEMBL5625186, “Synthesis, cytotoxicity, antioxidant activity and molecular modeling of new NSAIDs-EBS derivatives” (Eur J Med Chem, 2023)
The source made the active and inactive calls. The rule behind the calls is not given here.

Columns and labels:
BGC-823 = test: Cytotoxicity against human BGC-823 cells measured after 24 to 72 hrs by MTT assay; format: functional, cell-based
Procedure, shortened: (§1)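 Cells were grown in RPMI 1640 with 10% FBS and penicillin/streptomycin at 37 °C, 5% CO2. They were seeded at 1×10^4 cells/well and allowed to attach for 24 h. Compounds at various concentrations were then applied for 24, 48 or 72 h (DMSO below 1.25%). MTT (5.0 mg/mL) was added 3 h before the end, formazan was dissolved in DMSO and OD was read at 570 nm. Doxorubicin served as reference. Data are mean ± SD, n=3.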

SW480 = test: Cytotoxicity against human SW480 cells measured after 24 to 72 hrs by MTT assay; format: functional, cell-based; procedure, shortened: as §1
MCF7 = test: Cytotoxicity against human MCF7 cells measured after 24 to 72 hrs by MTT assay; format: functional, cell-based; procedure, shortened: as §1
HeLa = test: Cytotoxicity against human HeLa cells measured after 24 to 72 hrs by MTT assay; format: functional, cell-based; procedure, shortened: as §1
A549 = test: Cytotoxicity against human A549 cells measured after 24 to 72 hrs by MTT assay; format: functional, cell-based; procedure, shortened: as §1
[1] = Antioxidant activity assessed as DPPH radical scavenging activity incubated for 30 mins under dark condition relative to control; format: functional; parameters: concentration or dose not given beside the values
Procedure, shortened: (§2)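 Compounds at a range of concentrations were mixed with DPPH solution and kept 30 min in the dark. Absorbance was read at 517 nm. % activity = [(control A − sample A)/control A] × 100. Vitamin C and ebselen served as positive controls and DMSO as the negative control. Fold is expressed relative to vitamin C (set as 1). Values are mean ± SD of three independent experiments.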

DNA = test: Induction of bleomycin-dependent DNA (unknown origin) damage assessed as absorbance at 0.1 mg/ml measured after 1 hr; format: nucleic-acid assay
Procedure, shortened: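 The bleomycin-iron/DNA mixture was incubated at 37 °C for 1 h and stopped with 0.1 M EDTA. Colour was developed with 1% TBA plus 25% HCl at 80 °C for 30 min. After ice cooling, DNA damage was read as the increase in absorbance at 532 nm. L-ascorbic acid served as the positive control.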

[2] = Antioxidant activity assessed as glutathione peroxidase-like activity at 41 mM measured over 3 mins; format: functional
Procedure, shortened: (§3)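 GPx-like rate measured from GSH/glutathione reductase/NADPH coupling in 50 mM phosphate buffer with 0.1% Triton X-100. The compound was added from a 41 mM solution, and the reaction was started with H2O2 (0.8 mM). A340 was followed for 3 min and expressed as ΔA/min. Values were corrected for the H2O2 + GSH background, and for the compound's own absorbance if coloured. Ebselen (41 mM) served as reference.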

[3] = target: T1, Thioredoxin reductase 1, cytoplasmic (Rattus norvegicus, UniProt O89049); test: Inhibition of rat TrxR1 using DTNB as substrate preincubated for 15 mins followed by substrate addition and measured for 20 mins by colorimetric method
T1 sequence (O89049 whole entry): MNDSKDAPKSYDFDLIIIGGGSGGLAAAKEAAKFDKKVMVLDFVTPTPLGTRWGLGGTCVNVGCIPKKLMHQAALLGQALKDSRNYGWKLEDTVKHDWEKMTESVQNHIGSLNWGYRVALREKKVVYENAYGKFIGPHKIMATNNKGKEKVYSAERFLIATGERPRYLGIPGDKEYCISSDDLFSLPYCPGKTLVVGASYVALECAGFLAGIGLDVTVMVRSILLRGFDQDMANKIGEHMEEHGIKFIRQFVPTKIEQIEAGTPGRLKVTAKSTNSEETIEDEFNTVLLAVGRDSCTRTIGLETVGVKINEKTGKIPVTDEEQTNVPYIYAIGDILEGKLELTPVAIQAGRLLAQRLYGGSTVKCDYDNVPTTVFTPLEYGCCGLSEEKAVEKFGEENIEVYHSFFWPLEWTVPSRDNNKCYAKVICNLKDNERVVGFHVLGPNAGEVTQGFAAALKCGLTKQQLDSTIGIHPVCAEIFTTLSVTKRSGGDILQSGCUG
Procedure, shortened: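 Rat TrxR1 (5 nM) was used in 100 mM potassium phosphate pH 7.0 with 1 mM EDTA, 0.1 mg/ml BSA and 0.2 mM NADPH. […] DTNB was then added and the A412 increase was monitored for 20 min.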

[4] = Potency index, ratio of test compound to vitamin C antioxidant activity assessed as DPPH radical scavenging activity incubated for 30 mins under dark condition; format: functional; procedure, shortened: as §2
[5] = Antioxidant activity assessed as glutathione peroxidase-like activity at 41 mM measured over 3 mins relative to ebselen glutathione peroxidase-like activity; format: functional; procedure, shortened: as §3

EC50 [3] [µM]	SMILES	IC50 (BGC-823) [µM]	IC50 (SW480) [µM]	IC50 (MCF7) [µM]	IC50 (HeLa) [µM]	IC50 (A549) [µM]	inhibition [1] [%]	Activity (DNA)	Activity [2]	Ratio [4]	fold change (FC) [5]
26.6	Cc1cccc(Nc2ccccc2C(=O)NCCn2[se]c3ccccc3c2=O)c1C	6.5	7.2	5.3	8.8	5.2	37.4	72.4	Active	0.4	–
27	CC1=C(CC(=O)NCCn2[se]c3ccccc3c2=O)c2cc(F)ccc2/C1=C\c1ccc([S+](C)[O-])cc1 (centres undefined)	16.6	10.4	14.4	11.3	13.3	29	68.4	Active	0.3	–
–	O=c1c2ccccc2[se]n1-c1ccccc1 [EBSELEN]	> 50	> 50	> 50	> 50	> 50	–	–	–	–	–
24.5	COc1ccc2c(c1)c(CC(=O)NCCn1[se]c3ccccc3c1=O)c(C)n2C(=O)c1ccc(Cl)cc1	17.4	14.3	10.3	13.6	11.2	27.3	92.4	Active	0.3	–
23.6	CC(C(=O)NCCn1[se]c2ccccc2c1=O)c1cccc(C(=O)c2ccccc2)c1 (centres undefined)	13.6	14.6	10.3	11.3	15.6	33.3	87.6	Active	0.3	–
–	COc1cccc2c1C(=O)c1c(O)c3c(c(O)c1C2=O)C[C@@](O)(C(=O)CO)C[C@@H]3O[C@H]1C[C@H](N)[C@H](O)[C@H](C)O1 [DOXORUBICIN]	9.8	12.4	12.8	11.5	9.4	–	–	–	–	–
–	COc1ccc2cc([C@H](C)C(=O)O)ccc2c1 [NAPROXEN]	> 50	> 50	> 50	> 50	> 50	–	–	–	–	–
–	CC(=O)Oc1ccccc1C(=O)O [ASPIRIN]	> 50	> 50	> 50	> 50	> 50	–	–	–	–	–
11.5	O=C(NCc1ccc(-n2[se]c3ccccc3c2=O)cc1)c1ccccc1Nc1cccc(C(F)(F)F)c1	8.4	13.7	14.2	7.5	12.7	51.5	56.1	–	0.5	–
14.6	COc1ccc2cc(C(C)C(=O)NCc3ccc(-n4[se]c5ccccc5c4=O)cc3)ccc2c1 (centres undefined)	13.5	7.4	13.8	9.7	11.4	68.6	82.8	Active	0.7	–
15.7	COc1ccc2c(c1)c(CC(=O)NCc1ccc(-n3[se]c4ccccc4c3=O)cc1)c(C)n2C(=O)c1ccc(Cl)cc1	9.2	7.5	11.3	14.3	10.3	78.7	101	Active	0.8	–
28.4	COc1ccc2cc(C(C)C(=O)NCCn3[se]c4ccccc4c3=O)ccc2c1 (centres undefined)	13.5	15.7	16.5	8.8	14.7	28.6	123	Active	0.3	–
17.1	CCC1(CC)OCCc2c1[nH]c1c(CC(=O)NCc3ccc(-n4[se]c5ccccc5c4=O)cc3)cccc21	9.8	12.3	8.8	12.6	9.8	52.1	97.4	–	0.5	–
19.6	CC(C(=O)NCc1ccc(-n2[se]c3ccccc3c2=O)cc1)c1cccc(C(=O)c2ccccc2)c1 (centres undefined)	11.2	12.5	8.4	9.2	13.2	31.3	85.3	–	0.3	–
17.2	CC(C)Cc1ccc(C(C)C(=O)NCc2ccc(-n3[se]c4ccccc4c3=O)cc2)cc1 (centres undefined)	7.5	10.4	12.4	9.3	8.1	42.6	106	Active	0.4	–
10.4	CC1=C(CC(=O)NCc2ccc(-n3[se]c4ccccc4c3=O)cc2)c2cc(F)ccc2/C1=C\c1ccc([S+](C)[O-])cc1 (centres undefined)	9.5	9.8	7.4	8.4	8.3	42.9	72.4	–	0.4	–
11.2	CC(C(=O)NCc1ccc(-n2[se]c3ccccc3c2=O)cc1)c1ccc(-c2ccccc2)c(F)c1 (centres undefined)	6.5	8.3	11.3	9.5	12.3	58.2	57.3	Active	0.6	–
14.3	Cc1cccc(Nc2ccccc2C(=O)NCc2ccc(-n3[se]c4ccccc4c3=O)cc2)c1C	3.4	4.5	4.2	3.8	3.6	54.3	72.4	Active	0.5	–
24.8	O=C(NCCn1[se]c2ccccc2c1=O)c1ccccc1Nc1cccc(C(F)(F)F)c1	11.4	9.4	12.6	15.2	12.2	41.7	77.7	Active	0.4	–
–	O=C1O[C@H]([C@@H](O)CO)C(O)=C1O	–	–	–	–	–	97.2	292	–	–	–
8.8	CC(=O)Oc1ccccc1C(=O)NCc1ccc(-n2[se]c3ccccc3c2=O)cc1	2.4	2.8	1.5	1.7	2.1	57.3	108	Active	0.5	< 3
28.5	CC(C(=O)NCCn1[se]c2ccccc2c1=O)c1ccc(-c2ccccc2)c(F)c1 (centres undefined)	9.5	11.3	14.9	10.4	13.6	42.5	85.7	Active	0.4	–
23.5	C=C(C(=O)NCCn1[se]c2ccccc2c1=O)c1ccc(CC(C)C)cc1	12.5	11.4	15.7	10.6	9.4	33.5	68.4	Active	0.3	–
–	CC(C)Cc1ccc(C(C)C(=O)O)cc1 (centres undefined) [IBUPROFEN]	> 50	> 50	> 50	> 50	> 50	–	–	–	–	–

SMILES	EC50 [3] [µM]	IC50 (BGC-823) [µM]	IC50 (SW480) [µM]	IC50 (MCF7) [µM]	IC50 (HeLa) [µM]	IC50 (A549) [µM]	inhibition [1] [%]	Activity (DNA)	Activity [2]	Ratio [4]	fold change (FC) [5]
CC(=O)Oc1ccccc1C(=O)NCCn1[se]c2ccccc2c1=O	21.4	11.4	14.2	14.5	12.7	10.6	41.4	91.4	Active	0.4	–
